Assay results taken from ChEMBL document CHEMBL2176968, “Identification of less lipophilic riminophenazine derivatives for the treatment of drug-resistant tuberculosis” (J Med Chem, 2012).
≈ marks a conversion by molar mass, not a printed value.

Experiments:
[1] = system: Mycobacterium tuberculosis; experiment: Antimycobacterial activity against Mycobacterium tuberculosis H37Rv ATCC 27294 after 7 days by microplate Alamar blue assay; assay type: functional; settings: H37Rv ATCC 27294, 168 h
In short: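 Run in 96-well plates against M. tuberculosis H37Rv using the Alamar Blue read-out. The MIC was taken as the lowest concentration giving >90% growth inhibition.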

Vero = experiment: Cytotoxicity against african green monkey Vero cells after 48 hrs by MTT assay; assay type: cell-based; settings: Chlorocebus sabaeus
In short: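 Vero cells were exposed to compound. The IC50 was taken as the concentration inhibiting 50% of growth relative to an untreated control.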

[2] = Selectivity index, ratio of IC50 for african green monkey Vero cells to MIC for Mycobacterium tuberculosis H37Rv ATCC 27294; assay type: functional
Mus musculus = experiment: Acute toxicity in mouse assessed as survival at 500 mg/kg, po measured for 7 days; assay type: organism-based; design: dose 500 mg/kg, route oral; settings: in vivo, 168 h
In short: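 Mice given one oral dose of 500 mg/kg, then observed for 7 days. The number of surviving mice was recorded.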

[3] = Octanol-water partition coefficient, log P of the compound; assay type: physicochemical
[4] = Cmax in BALB/c mouse at 20 mg/kg, po; assay type: ADME, organism-based; design: dose 20 mg/kg, route oral; settings: in vivo
[5] = Half life in BALB/c mouse at 20 mg/kg, po; assay type: ADME, organism-based; design: dose 20 mg/kg, route oral; settings: in vivo
[6] = AUC (0 to 24 hrs) in BALB/c mouse at 20 mg/kg, po; assay type: ADME, organism-based; design: time < 24 hr, dose 20 mg/kg, route oral; settings: plasma
[7] = Aqueous solubility of the compound in 100 ml buffer solution at pH 1.0; assay type: physicochemical
In short: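 Solubility was measured in pH 1 buffer and reported in g/100 mL.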

[8] = Acute toxicity in mouse; assay type: organism-based; settings: in vivo

| SMILES | MIC [1] [µg/mL] | IC50 (Vero) [µg/mL] | Selectivity Index [2] | Activity (Mus musculus) | logP [3] | Cmax [4] [ng/mL] | half-life [5] [h] | AUC(0-t) at 24 h [6] [ng·h/mL] | solubility [7] [g] | LD50 [8] [mg/kg] |
| --- | --- | --- | --- | --- | --- | --- | --- | --- | --- | --- |
| COc1ncccc1Nc1cc2nc3ccccc3n(-c3ccc(Br)cc3)c-2c/c1=N\C1CCOCC1 | 0.02 (≈ 0.0359 µM) | > 64 | 3200 | Non-toxic |  |  |  |  |  |  |
| COc1ncccc1Nc1cc2nc3ccccc3n(-c3ccc(OC(F)(F)F)cc3)c-2c/c1=N\C1CCC(OC)CC1 (stereo not drawn) | 0.016 (≈ 0.0271 µM) | > 64 | 4000 | Non-toxic | 4.52 | 1300 | 41.2 | 24100 |  |  |
| COc1ncccc1Nc1cc2nc3ccccc3n(-c3ccc(Cl)cc3)c-2c/c1=N\C1CCOCC1 | 0.016 (≈ 0.0312 µM) | > 64 | 4000 | Non-toxic | 4.15 | 2010 | 6.62 | 33100 |  |  |
| COc1ncccc1Nc1cc2nc3ccccc3n(-c3ccc(Cl)cc3)c-2c/c1=N\C1CCC(OC)CC1 (stereo not drawn) | 0.016 (≈ 0.0296 µM) | > 64 | 4000 | Non-toxic | 3.74 | 3010 | 7 | 43900 |  |  |
| COC1CCC(/N=c2\cc3n(-c4ccc(Cl)cc4)c4ccccc4nc-3cc2Nc2cccnc2C)CC1 (stereo not drawn) | 0.011 (≈ 0.021 µM) | 35.1 (≈ 67.1 µM) | 3195 | Toxic |  |  |  |  |  |  |
| COC1CCC(/N=c2\cc3n(-c4ccc(Cl)cc4)c4ccccc4nc-3cc2Nc2ccc(C)nc2)CC1 (stereo not drawn) | 0.016 (≈ 0.0305 µM) | 50.9 (≈ 97.1 µM) | 3180 | Non-toxic | 4.11 | 1560 | 16.1 | 22100 |  |  |
| COc1ncccc1Nc1cc2nc3ccccc3n(-c3ccc(F)cc3)c-2c/c1=N\C(C)C | 0.03 (≈ 0.0661 µM) | > 64 | 2133 | Non-toxic | 4.07 | 3020 | 17.5 | 52400 | 0.7 |  |
| COc1ncccc1Nc1cc2nc3ccccc3n(-c3ccc(F)cc3)c-2c/c1=N\C1CCC(OC)CC1 (stereo not drawn) | 0.016 (≈ 0.0306 µM) | > 64 | 4000 | Non-toxic | 4.82 | 3650 | 7.9 | 45400 |  |  |
| Cc1ncccc1Nc1cc2nc3ccccc3n(-c3ccc(F)cc3)c-2c/c1=N\C1CCOCC1 | 0.026 (≈ 0.0542 µM) | > 64 | 2462 | Toxic |  |  |  |  |  |  |
| COC1CCC(/N=c2\cc3n(-c4ccc(F)cc4)c4ccccc4nc-3cc2Nc2cccnc2C)CC1 (stereo not drawn) | 0.019 (≈ 0.0374 µM) | > 64 | 3368 | Toxic |  |  |  |  |  |  |
| COc1ncccc1Nc1cc2nc3ccccc3n(-c3ccc(C(F)(F)F)cc3)c-2c/c1=N\C(C)C | 0.029 (≈ 0.0576 µM) | > 64 | 2207 | Non-toxic |  |  |  |  |  |  |
| COc1ncccc1Nc1cc2nc3ccccc3n(-c3ccc(C(F)(F)F)cc3)c-2c/c1=N\C1CCOCC1 | 0.016 (≈ 0.0293 µM) | > 64 | 4000 | Non-toxic |  |  |  |  |  |  |
| COc1ncccc1Nc1cc2nc3ccccc3n(-c3ccc(C(F)(F)F)cc3)c-2c/c1=N\C1CCC(OC)CC1 (stereo not drawn) | 0.016 (≈ 0.0279 µM) | > 64 | 4000 | Non-toxic |  |  |  |  |  |  |
| Cc1ncccc1Nc1cc2nc3ccccc3n(-c3ccc(C(F)(F)F)cc3)c-2c/c1=N\C1CCOCC1 | 0.011 (≈ 0.0208 µM) | > 64 | 5818 | Toxic |  |  |  |  |  |  |
| CC(C)/N=c1\cc2n(-c3ccc(Cl)cc3)c3ccccc3nc-2cc1Nc1cccnc1 | 0.03 (≈ 0.0682 µM) | 8.2 (≈ 18.6 µM) | 273 |  |  |  |  |  |  | 422 |
| CC(C)/N=c1\cc2n(-c3ccc(Cl)cc3)c3ccccc3nc-2cc1Nc1ccc(Cl)cc1 [CLOFAZIMINE] | 0.12 (≈ 0.253 µM) | 68.6 (≈ 145 µM) | 572 |  | 5.34 | 380 | 29.7 | 6960 |  | > 3000 |
